# Published values pooled from the literature.
# Protocols differ between the studies behind these lines.
# Target: Carbonic anhydrase 1 (CA1, Homo sapiens, UniProt P00915)
# Observed: enzyme activity
# Action: inhibitor
SMILES,assay,quantity,result
NC(=S)N/N=C1/c2ccccc2[C@@H]2[C@H]1[C@@H](c1ccc(F)cc1)[C@H](C(=O)c1ccc(F)cc1)[C@H]2c1ccc(F)cc1 (racemic),absorbance,IC50,293 nM
CC(C)c1cc2c(c(O)c1O)[C@@]13CCCC(C)(C)[C@@H]1[C@H](OC3=O)[C@H]2O,,IC50,0.21 nM
O=C(Nc1ccc(Cl)cc1)Nc1ccc2c(c1)C=CCP(=O)(O)O2,stopped-flow,Ki,> 10000 nM
Cc1ccc([C@@H]2[C@@H](C(=O)c3cccs3)[C@H](c3ccco3)[C@H]3/C(=N\NC(N)=S)c4ccccc4[C@H]32)cc1 (racemic),absorbance,IC50,413 nM
CC(C)c1cc2c(c(O)c1O)[C@@]1(C(=O)O)CCCC(C)(C)[C@@H]1CC2,,Ki,5.98 nM
N#C[Se]Cc1cc(=O)oc2cc(O)ccc12,stopped-flow,Ki,> 100000 nM
NC(=S)N/N=C1/c2ccccc2[C@@H]2[C@H]1[C@@H](c1ccc(C(F)(F)F)cc1)[C@H](C(=O)c1ccc(C(F)(F)F)cc1)[C@H]2c1ccc(C(F)(F)F)cc1 (racemic),absorbance,IC50,570 nM
O=C(Nc1ccc2c(c1)C=CCP(=O)(O)O2)c1ccccc1I,stopped-flow,Ki,> 10000 nM
NC(=S)N/N=C1/c2ccccc2[C@@H]2[C@H]1[C@@H](c1ccsc1)[C@H](C(=O)c1ccsc1)[C@H]2c1ccsc1 (racemic),absorbance,IC50,452 nM
O=C(Nc1cccc(C(F)(F)F)c1)Nc1ccc2c(c1)C=CCP(=O)(O)O2,stopped-flow,Ki,> 10000 nM
CC(C)c1cc2c(c(O)c1O)[C@@]13CCCC(C)(C)[C@@H]1[C@@H](O)[C@@H]2OC3=O,,Ki,1.28 nM
COc1ccc(C(=O)[C@@H]2[C@@H](c3ccc(OC)cc3)[C@@H]3c4ccccc4/C(=N/NC(N)=S)[C@@H]3[C@H]2c2ccc(OC)cc2)cc1 (racemic),absorbance,IC50,1070 nM
N#C[Se]CCCCOc1ccc2c(-c3ccccc3)cc(=O)oc2c1,stopped-flow,Ki,> 100000 nM
O=C(Nc1cccc(Cl)c1)Nc1ccc2c(c1)C=CCP(=O)(O)O2,stopped-flow,Ki,> 10000 nM
CC(C)c1cc2c(c(O)c1O)[C@@]13CCCC(C)(C)[C@@H]1C[C@@H]2OC3=O,,IC50,2.4 nM
